Measurements from ChEMBL document CHEMBL1926532, “Bioactive myrsinol diterpenoids from the roots of Euphorbia prolifera” (J Nat Prod, 2011).

Experiments:
[1] = test system: SH-SY5Y; assay: Neuroprotective activity against MPP+-induced human SH-SY5Y cell death assessed as cell viability at 3 uM pretreated for 2 hrs prior to MPP+ induction by MTT assay relative to control; format: functional; details: read-out: Activity
Summary of the method: (§1)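 SH-SY5Y cells in DMEM with 10% FBS and penicillin/streptomycin at 37 °C, 5% CO2. Detached with 1 mM EGTA in PBS for 15 min, seeded at 1 × 10^4 cells/well, grown 24 h. Pretreated 2 h with compound (3, 10, 30 μM), then MPP+ medium. MTT (0.5 mg/mL final) added for 4 h; formazan read at 490 nm. Viability expressed against vehicle control (100). Triplicates, mean ± SEM, ANOVA/Student–Newman–Keuls.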

[2] = test system: SH-SY5Y; assay: Neuroprotective activity against MPP+-induced human SH-SY5Y cell death assessed as cell viability at 30 uM pretreated for 2 hrs prior to MPP+ induction by MTT assay relative to control; format: functional; details: read-out: Activity; summary of the method: as §1
[3] = test system: SH-SY5Y; assay: Neuroprotective activity against MPP+-induced human SH-SY5Y cell death assessed as cell viability at 10 uM pretreated for 2 hrs prior to MPP+ induction by MTT assay relative to control; format: functional; details: read-out: Activity; summary of the method: as §1
[4] = test system: SH-SY5Y; assay: Cytotoxicity against human SH-SY5Y cells assessed as cell viability at 3 to 30 uM by MTT assay; format: cell-based

C=C(C)[C@H]1C=C[C@@H](OC(=O)c2ccccc2)[C@@]23CO[C@@](C)([C@H](OC(=O)c4cccnc4)[C@@]4(OC(C)=O)C[C@H](C)[C@H](OC(=O)CC)[C@@H]4[C@@H]2OC(C)=O)[C@H]13
viability at 3 µM [1]: 77.7% | viability at 30 µM [2]: 96.5% | viability at 10 µM [3]: 87.4% | Activity [4]: Non-toxic

CC(=O)O[C@@H]1[C@@H]2[C@@H](OC(C)=O)[C@@]34CO[C@@](C)([C@H](OC(=O)c5ccccc5)[C@@]2(O)C[C@@H]1C)[C@@H]3[C@@H]1[C@@H](C[C@]1(C)OC(C)=O)[C@@H](OC(=O)c1ccccc1)C4=O [EUPHORBIAPROLIFERIN E]
viability at 3 µM [1]: 67.1% | viability at 30 µM [2]: 82.1% | viability at 10 µM [3]: 76%

CC(=O)O[C@@H]1[C@H]2[C@@H](OC(=O)C(C)C)[C@@H](C)C[C@]2(OC(C)=O)[C@@H](OC(C)=O)[C@]2(C)OC[C@]13C(=O)C=C[C@H](C(C)(C)OC(C)=O)[C@@H]23 [EUPHORBIAPROLIFERIN C]
viability at 3 µM [1]: 68.3% | viability at 30 µM [2]: 81.3% | viability at 10 µM [3]: 75.4%

C=C(C)[C@H]1C=C[C@@H](OC(C)=O)[C@@]23CO[C@@](C)([C@H](OC(C)=O)[C@@]4(OC(C)=O)C[C@H](C)[C@H](OC(=O)CC)[C@@H]4[C@H]2OC(C)=O)[C@H]13 [EUPHORBIAPROLIFERIN G]
viability at 3 µM [1]: 65.6% | viability at 30 µM [2]: 88.7% | viability at 10 µM [3]: 78.3%

C=C(C)[C@H]1C=C[C@@H](OC(C)=O)[C@@]23CO[C@@](C)([C@H](OC(=O)c4ccccc4)[C@@]4(OC(C)=O)C[C@H](C)[C@H](OC(=O)CC)[C@@H]4[C@H]2OC(C)=O)[C@H]13 [EUPHORBIAPROLIFERIN F]
viability at 3 µM [1]: 74.5% | viability at 30 µM [2]: 93.5% | viability at 10 µM [3]: 87.1%

CCC/C=C/C=C/C=C\CO[C@@H]1[C@@H](C)[C@]2(O)[C@@H]3C=C(C)C(=O)[C@H]3CC(CO)=C[C@H]2[C@@H]2C(C)(C)[C@]12OC(=O)C(C)C
viability at 3 µM [1]: 69.6% | viability at 30 µM [2]: 84.1% | viability at 10 µM [3]: 77.3%

CCC(=O)O[C@@H]1[C@@H]2[C@@H](OC(C)=O)[C@@]34CO[C@@](C)([C@@H](OC(=O)c5ccccc5)[C@@]2(OC(C)=O)C[C@@H]1C)[C@@H]3[C@@H](C(C)(C)OC(C)=O)C=C[C@H]4OC(C)=O [PROLIFERIN C]
viability at 3 µM [1]: 76.7% | viability at 30 µM [2]: 95.1% | viability at 10 µM [3]: 84.5% | Activity [4]: Non-toxic

CCC(=O)O[C@@H]1[C@@H]2[C@@H](OC(C)=O)[C@@]34CO[C@@](C)([C@@H](OC(=O)c5ccccc5)[C@@]2(OC(C)=O)C[C@@H]1C)[C@@H]3[C@@H]1[C@H](C[C@H]4OC(C)=O)C1(C)C [EUPHORBIAPROLIFERIN I]
viability at 3 µM [1]: 84.8% | viability at 30 µM [2]: 101% | viability at 10 µM [3]: 88.9% | Activity [4]: Non-toxic

C=C(C)[C@H]1C=C[C@@H](OC(=O)c2ccccc2)[C@@]23CO[C@@](C)([C@H](OC(C)=O)[C@@]4(OC(C)=O)C[C@H](C)[C@H](OC(=O)CC)[C@@H]4[C@@H]2OC(C)=O)[C@H]13
viability at 3 µM [1]: 78.1% | viability at 30 µM [2]: 94.2% | viability at 10 µM [3]: 86.5%

CCC(=O)O[C@@H]1[C@@H]2[C@@H](OC(C)=O)[C@@]34CO[C@@](C)([C@@H](OC(=O)c5ccccc5)[C@@]2(OC(C)=O)C[C@@]1(C)OC(C)=O)[C@@H]3[C@@H](C(C)(C)OC(C)=O)C=C[C@H]4OC(C)=O [EUPHORPROLITHERIN B]
viability at 3 µM [1]: 70.3% | viability at 30 µM [2]: 92.2% | viability at 10 µM [3]: 81.7%

CCCC(=O)O[C@@H]1[C@@H]2[C@@H](OC(C)=O)[C@@]34CO[C@@](C)([C@@H](OC(=O)c5ccccc5)[C@@]2(OC(C)=O)C[C@@H]1C)[C@@H]3[C@@H]1[C@H](C[C@H]4OC(C)=O)C1(C)C [EUPHORBIAPROLIFERIN J]
viability at 3 µM [1]: 79.8% | viability at 30 µM [2]: 104% | viability at 10 µM [3]: 89.2% | Activity [4]: Non-toxic

C=C(C)[C@H]1C=C[C@@H](OC(=O)c2ccccc2)[C@@]23CO[C@@](C)([C@@H](OC(=O)c4ccccc4)[C@@]4(OC(C)=O)C[C@H](C)[C@H](OC(=O)CC)[C@@H]4[C@H]2OC(C)=O)[C@H]13 [EUPHORPROLITHERIN C]
viability at 3 µM [1]: 75.5% | viability at 30 µM [2]: 103% | viability at 10 µM [3]: 91.5% | Activity [4]: Non-toxic

CCC(=O)O[C@@H]1[C@@H]2[C@@H](OC(=O)c3ccccc3)[C@@]3(COC(C)=O)[C@@H]([C@@H]4[C@H](C[C@H]3OC(C)=O)C4(C)C)[C@](C)(OC(C)=O)C(=O)[C@@]2(O)C[C@@H]1C
viability at 3 µM [1]: 61.5% | viability at 30 µM [2]: 78.5% | viability at 10 µM [3]: 70.3%

CCC(=O)O[C@@H]1[C@@H]2[C@@H](OC(C)=O)[C@@]34CO[C@@](C)([C@H](OC(=O)c5ccccc5)[C@@]2(OC(C)=O)C[C@@H]1C)[C@@H]3[C@@H](C(C)(C)OC(C)=O)C=CC4=O [EUPHORBIAPROLIFERIN D]
viability at 3 µM [1]: 68.7% | viability at 30 µM [2]: 88.6% | viability at 10 µM [3]: 71.3%

C=C(C)[C@H]1C=C[C@@H](OC(=O)c2ccccc2)[C@@]23CO[C@@](C)([C@H](OC(=O)c4ccccc4)[C@@]4(OC(C)=O)C[C@H](C)[C@H](OC(C)=O)[C@@H]4[C@H]2OC(C)=O)[C@H]13 [EUPHORBIAPROLIFERIN H]
viability at 3 µM [1]: 83.6% | viability at 30 µM [2]: 99.4% | viability at 10 µM [3]: 89.8% | Activity [4]: Non-toxic

CCC(=O)O[C@@H]1[C@@H]2[C@@H](OC(C)=O)[C@@]34CO[C@@](C)([C@@H](OC(=O)c5ccccc5)[C@@]2(OC(C)=O)C[C@@]1(C)OC(=O)C(C)C)[C@@H]3[C@@H](C(C)(C)OC(C)=O)C=C[C@H]4OC(C)=O [PROLIFERIN A]
viability at 3 µM [1]: 74.4% | viability at 30 µM [2]: 97.8% | viability at 10 µM [3]: 85.2% | Activity [4]: Non-toxic

CCC(=O)O[C@@H]1[C@@H]2[C@@H](OC(C)=O)[C@@]34CO[C@@](C)([C@@H](OC(=O)C(C)C)[C@@]2(OC(C)=O)C[C@@]1(C)OC(=O)C(C)C)[C@@H]3[C@@H](C(C)(C)OC(C)=O)C=C[C@H]4OC(C)=O (relative stereo) [EUPHORBIAPROLIFERIN A]
viability at 3 µM [1]: 75.1% | viability at 30 µM [2]: 92.7% | viability at 10 µM [3]: 83.5%

Nc1nc2c(ncn2[C@@H]2O[C@H](CO)[C@@H](O)[C@H]2O)c(=O)[nH]1 [GUANOSINE]
viability at 3 µM [1]: 68.1% | viability at 30 µM [2]: 87.3% | viability at 10 µM [3]: 77.3%

CCC(=O)O[C@@H]1[C@@H]2[C@@H](OC(C)=O)[C@@]34CO[C@@](C)([C@@H](OC(=O)c5ccccc5)[C@@]2(OC(C)=O)C[C@@]1(C)OC(=O)c1ccccc1)[C@@H]3[C@@H](C(C)(C)OC(C)=O)C=C[C@H]4OC(C)=O [PROLIFERIN B]
viability at 3 µM [1]: 82.1% | viability at 30 µM [2]: 112% | viability at 10 µM [3]: 95.4% | Activity [4]: Non-toxic

CCCC(=O)O[C@@H]1[C@@H]2[C@@H](OC(C)=O)[C@@]34CO[C@@](C)([C@@H](OC(=O)c5ccccc5)[C@@]2(OC(C)=O)C[C@@]1(C)OC(=O)c1ccccc1)[C@@H]3[C@@H](C(C)(C)OC(C)=O)C=C[C@H]4OC(C)=O (relative stereo) [EUPHORBIAPROLIFERIN B]
viability at 3 µM [1]: 74.8% | viability at 30 µM [2]: 109% | viability at 10 µM [3]: 93.2% | Activity [4]: Non-toxic
